Calls of active or inactive are those of the source. The calls are words filed in the database; no cut-off is given here.
Experiments:
[1] = target: Keap1/Nrf2 (Homo sapiens) (UniProt Q16236+Q14145); assay: (§1) Activation of NRF2 in human U2OS cells co-expressing Keap1 (unknown origin) assessed as induction of NRF2 translocation to nucleus incubated for 6 hrs by beta-galactosidase based chemiluminescent assay; type: cell-based
Method in brief: (§2)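 PathHunter U2OS cells engineered to co-express enzyme donor-tagged NRF2 and nuclear-localized enzyme acceptor; Nrf2 nuclear translocation reconstitutes β-galactosidase. Cells in 96-well plates exposed to a range of compound concentrations for 6 h at room temperature (20–23 °C), then 1 h with detection reagent in the dark; chemiluminescence (RLU) read. EC50 from concentration-response curve, mean ± SEM, triplicate.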

Keap1/Nrf2 = Keap1/Nrf2 (Homo sapiens, UniProt Q14145+Q16236); assay: as §1; type: cell-based; method in brief: as §2
[2] = target: T1, Nuclear factor erythroid 2-related factor 2 (Mus musculus) (UniProt Q60795); assay: Activation of NRF2 in mouse BV2 cells assessed as inhibition of LPS-stimulated NO production preincubated for 6 hrs followed by LPS stimulation for 24 hrs by Griess reagent-based assay; type: cell-based
T1 sequence (whole entry): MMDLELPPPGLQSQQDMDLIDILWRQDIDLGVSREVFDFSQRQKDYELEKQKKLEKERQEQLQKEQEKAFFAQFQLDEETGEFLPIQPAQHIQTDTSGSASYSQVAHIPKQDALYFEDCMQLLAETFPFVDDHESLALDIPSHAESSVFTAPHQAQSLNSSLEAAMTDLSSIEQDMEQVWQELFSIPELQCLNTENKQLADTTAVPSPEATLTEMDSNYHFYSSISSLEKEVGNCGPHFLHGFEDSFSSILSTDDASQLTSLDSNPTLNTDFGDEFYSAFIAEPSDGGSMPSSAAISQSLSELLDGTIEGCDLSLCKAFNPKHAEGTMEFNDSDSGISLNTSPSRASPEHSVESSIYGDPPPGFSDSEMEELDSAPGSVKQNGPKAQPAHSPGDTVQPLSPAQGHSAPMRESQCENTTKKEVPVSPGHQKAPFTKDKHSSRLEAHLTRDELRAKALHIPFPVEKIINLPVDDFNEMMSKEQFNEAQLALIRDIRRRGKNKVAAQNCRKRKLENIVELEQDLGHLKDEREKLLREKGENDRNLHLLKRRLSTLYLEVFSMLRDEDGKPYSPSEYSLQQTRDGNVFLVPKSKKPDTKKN
Method in brief: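 BV-2 cells pretreated with a range of compound concentrations for 6 h, then stimulated with 1 µg/mL LPS for 24 h. Medium nitrite measured by Griess reaction (sulfanilamide/phosphoric acid, then NED, 5 min each at room temperature in the dark). Absorbance at 540 nm read against a nitrite standard curve.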

BV-2 = assay: Inhibition of H2O2-stimulated ROS accumulation in mouse BV2 cells preincubated for 24 hrs followed by H2O2 stimulation for 20 mins by DCFH-DA dye based fluorescence microscopy; type: functional, cell-based
Method in brief: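 BV-2 cells treated with a range of compound concentrations for 24 h at 37 °C. Loaded with 40 μM DCFH-DA for 40 min, then 300 μM H2O2 added for 20 min in the dark. Cells washed with PBS and DCF fluorescence imaged by digital microscopy.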

[3] = target: T1, Nuclear factor erythroid 2-related factor 2 (Mus musculus); assay: Activation of NRF2 in mouse BV2 cells assessed as increase in HO1 mRNA level at 0.1 to 10 uM incubated for 8 hrs by qRT-PCR analysis; type: cell-based
Method in brief: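 BV-2 microglia grown in RPMI 1640 with 10% FBS, 2.05 mM L-glutamine and penicillin-streptomycin at 37 °C, 5% CO2. Cells exposed to a range of compound concentrations for 8 h. Ho-1 or Gclm mRNA measured by qRT-PCR and expressed relative to untreated control. Means ± SEM, one-way ANOVA with Dunnett's test.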

Sequence of Keap1/Nrf2 (Q16236 whole entry): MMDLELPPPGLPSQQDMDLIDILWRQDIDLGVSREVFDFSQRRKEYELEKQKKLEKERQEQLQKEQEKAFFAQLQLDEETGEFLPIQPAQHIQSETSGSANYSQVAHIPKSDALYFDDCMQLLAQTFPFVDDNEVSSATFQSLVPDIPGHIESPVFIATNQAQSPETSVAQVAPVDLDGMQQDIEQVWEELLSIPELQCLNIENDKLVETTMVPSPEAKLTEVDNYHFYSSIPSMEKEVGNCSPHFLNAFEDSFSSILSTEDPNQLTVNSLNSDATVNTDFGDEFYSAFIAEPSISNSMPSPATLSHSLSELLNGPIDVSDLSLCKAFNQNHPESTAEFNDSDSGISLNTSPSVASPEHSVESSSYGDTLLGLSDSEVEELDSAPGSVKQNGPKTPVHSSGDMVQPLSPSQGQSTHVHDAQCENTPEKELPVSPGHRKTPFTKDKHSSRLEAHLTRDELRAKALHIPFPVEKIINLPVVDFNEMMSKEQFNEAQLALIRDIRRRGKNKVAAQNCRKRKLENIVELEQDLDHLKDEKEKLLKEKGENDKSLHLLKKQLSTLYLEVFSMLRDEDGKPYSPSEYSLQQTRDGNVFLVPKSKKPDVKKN
Sequence of Keap1/Nrf2 (Q14145 whole entry): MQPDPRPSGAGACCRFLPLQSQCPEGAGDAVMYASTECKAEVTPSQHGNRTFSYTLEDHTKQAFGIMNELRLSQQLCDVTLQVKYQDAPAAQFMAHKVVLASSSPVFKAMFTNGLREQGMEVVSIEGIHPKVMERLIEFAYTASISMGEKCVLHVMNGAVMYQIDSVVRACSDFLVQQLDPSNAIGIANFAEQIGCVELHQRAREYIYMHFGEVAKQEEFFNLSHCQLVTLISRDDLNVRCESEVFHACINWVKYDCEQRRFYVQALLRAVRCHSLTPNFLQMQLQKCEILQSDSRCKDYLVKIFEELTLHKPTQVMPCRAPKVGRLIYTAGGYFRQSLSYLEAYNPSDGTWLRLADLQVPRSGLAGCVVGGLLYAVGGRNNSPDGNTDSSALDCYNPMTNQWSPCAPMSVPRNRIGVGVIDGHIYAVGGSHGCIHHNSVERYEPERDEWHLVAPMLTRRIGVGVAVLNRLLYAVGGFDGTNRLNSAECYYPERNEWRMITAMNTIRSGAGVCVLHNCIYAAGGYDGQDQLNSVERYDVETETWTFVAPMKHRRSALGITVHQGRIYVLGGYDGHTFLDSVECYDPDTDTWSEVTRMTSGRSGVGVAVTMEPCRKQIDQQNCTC
Sequence of Keap1/Nrf2 (Homo sapiens) (Q14145 whole entry, looked up): as the sequence (Q14145 whole entry) above
Sequence of Keap1/Nrf2 (Homo sapiens) (Q16236 whole entry, looked up): as the sequence (Q16236 whole entry) above

`CN1CCN(C(=O)COc2ccc(C(=O)/C=C/c3ccccc3C(F)(F)F)cc2)CC1.Cl` was tested, and the Activity [1] was “Dose-dependent effect”, the EC50 (Keap1/Nrf2) was 630 nM and the Activity [2] was “Dose-dependent effect”. For the same compound, the inhibition (BV-2) was “Dose-dependent effect” and the Activity [3] was “Active”.
